One compound from ChEMBL document CHEMBL5352503, “Nonpeptidic Oxazole-Based Prolyl Oligopeptidase Ligands with Disease-Modifying Effects on α-Synuclein Mouse Models of Parkinson's Disease” (J Med Chem, 2023) can be followed below.

Data set [1] deals with SH-SY5Y. The data set is described as follows: Cytotoxicity against human SH-SY5Y cells assessed as cell viability at 1 to 100 uM incubated for 24 hrs by MTT assay. The class given is toxicity, cell-based. The settings on record: dose 1-100 µM.
Data set [2] in a line: Drug elimination in C57BL/6JRccHsd mouse brain at 10 mg/kg, ip measured at 180 mins by LC-MS analysis. The following applies: in vivo, 3 h. In kind it is ADME, organism-based. The method, boiled down:
(§1)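 Male C57BL/6JRCcHsd mice, 10 weeks old, dosed 10 mg/kg i.p. in 5% Tween-20 in 0.9% NaCl. Brains collected at 15, 30, 45, 60, 120 and 180 min. Brain compound concentration measured by LC-MS, and AUC0–180 min calculated.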

Data set [3] relates to Mus musculus. Description: Neuroprotective activity against AAV2-CBA-GFP injected C57BL/6JRccHsd mouse model of Parkinson's disease assessed as change in tyrosine hydroxylase positive cell count in substantia nigra pars compacta at 10 mg/kg/day, ip administered for 2 weeks by optical density based analysis. In kind it is functional, organism-based.
Data set [4] relates to Mus musculus. The data set is described as follows: Neuroprotective activity against AAV2-CBA-GFP injected C57BL/6JRccHsd mouse model of Parkinson's disease assessed as change in tyrosine hydroxylase positive dopaminergic neuron immunoreactivity in striatum at 10 mg/kg/day, ip administered for 2 weeks by optical density based analysis. The class given is functional, organism-based.

The subject of data set [5] is Mus musculus. The data set is described as follows: Neuroprotective activity against AAV2-CBA-alpha-synuclein virus vector injected C57BL/6JRccHsd mouse model of Parkinson's disease assessed as change in tyrosine hydroxylase positive dopaminergic neuron immunoreactivity in substantia nigra pars compacta at 10 mg/kg/day, ip administered for 2 weeks by optical density based analysis. In kind it is functional, organism-based.

In data set [6] the test system is HEK293. The data set is described as follows: Cytotoxicity against HEK293 cells assessed as cell viability at 1 to 100 uM incubated for 24 hrs by MTT assay. The settings on record: human, hek293, 24 h, dose 1-100 µM. The class given is toxicity, cell-based.
Data set [7] is described as follows: Permeability of the compound across blood brain barrier in C57BL/6JRccHsd mouse at 1.11 uM, ip measured at 30 mins by LC-MS analysis. In kind it is ADME, organism-based. The settings on record: 0.5 h. The gist of the method: as §1
In data set [8] the test system is Neuron. The data set is described as follows: Cytotoxicity against mouse primary neurons cells assessed as cell viability at 1 to 100 uM incubated for 48 hrs by MTT assay. In kind it is toxicity, cell-based. The settings on record: dose 1-100 µM. In general terms: Tetrazolium dyes change colour on reduction, which living cells bring about.
The target of data set [9] is Dipeptidyl peptidase 2 (Homo sapiens) (UniProt Q9UHL4). The data set is described as follows: Inhibition of recombinant human DPP2 using Lys-Ala-pNA as substrate at 1 to 10 uM preincubated for 15 mins followed by substrate addition and measured for 10 mins. The following applies: dose 1-10 µM, time 25.0 min. The gist of the method: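 Recombinant human DPP2 with 1 mM Lys-Ala-pNA, pH 5.5, in 100 mM NaAc, 10 mM EDTA and 14 μg/mL aprotinin. Compound at 1 and 10 μM, preincubated 15 min at 37 °C. pNA release read kinetically at 405 nm for at least 10 min at 37 °C.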

Data set [10] concerns Mus musculus. Description: Anti-parkinson activity in AAV2-CBA-alpha-synuclein virus vector injected Parkinson's disease C57BL/6JRccHsd mouse model assessed as motor deficit by measuring decrease in use of ipsilateral forepaw usage at 10 mg/kg/day, ip administered for 2 to 4 weeks of treatment by cylinder test. The class given is functional, organism-based. The following applies: time 2-4 weeks. The gist of the method:
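Male C57BL/6JRCcHsd mice, 10–11 weeks old, got a unilateral AAV2-CBA-αSyn injection above the SNpc. Dosing started 4 weeks later at 10 mg/kg/day i.p. by Alzet minipump. Ipsilateral forepaw use was scored by cylinder test at 6 and 8 weeks post-injection, against vehicle-treated αSyn-injected and AAV-GFP control mice. Two-way ANOVA with Dunnett's comparisons was used.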

Data set [11] is described as follows: Activation of PP2A in HEK293 cells by measuring decrease in ratio between Tyr307 phosphorylated inactive PP2Ac to total PP2Ac incubated for 4 hrs by Western blot analysis. The class given is cell-based. The following applies: Homo sapiens, HEK293, 4 h. The gist of the method:
(§2)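 HEK-293 cells seeded 500,000/well, attached overnight, then exposed to compound (0.1% DMSO vehicle) for 4 or 24 h. Lysed in RIPA. Western blot with 30 μg protein on 4–20% gels, PVDF transfer, skim-milk block, primary antibody overnight at +4 °C. Detection by chemiluminescence, band OD normalized to β-actin or vinculin. pPP2Ac is the Tyr307-phosphorylated form.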
(A western blot detects proteins with antibodies after separation by electrophoresis.)

Data set [12] deals with HEK293. Description: Activation of PP2A in HEK293 cells assessed as increase in total PP2Ac level at 0.01 to 50 uM incubated for 4 hrs by Western blot analysis. In kind it is cell-based. The settings on record: Homo sapiens, filed as activator, dose 0.01-50 µM. The method, boiled down:
as §2

Data set [13] relates to Mus musculus. The data set is described as follows: Downregulation of alpha-syn oligomer in C57BL/6JRccHsd mouse substantia nigra pars compacta injected with AAV2-CBA-alpha-synuclein virus at 10 mg/kg/day, ip administered for 2 weeks by optical density based analysis. The class given is functional, organism-based. The gist of the method:
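Unilateral AAV2-CBA-αSyn was injected above the SNpc of male C57BL/6JRCcHsd mice. Dosing at 10 mg/kg/day i.p. by Alzet minipump began 4 weeks after injection. Brain sections were immunostained for oligomer-specific αSyn and optical density was measured in striatum and SNpc, with n = 7–9/group, reported as mean ± SEM.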

For data set [14], the system named is HEK293. The data set is described as follows: Activation of PP2A in HEK293 cells assessed as increase in LC3B-II level at 0.1 to 10 uM incubated for 4 hrs by Western blot analysis. In kind it is cell-based. The settings on record: Homo sapiens, filed as activator, dose 0.1-10 µM. The gist of the method: as §2
Data set [15] relates to Mus musculus. Description: Neuroprotective activity against AAV2-CBA-alpha-synuclein virus vector injected C57BL/6JRccHsd mouse model of Parkinson's disease assessed as change in tyrosine hydroxylase positive dopaminergic neuron immunoreactivity in striatum at 10 mg/kg/day, ip administered for 2 weeks by optical density based analysis. In kind it is functional, organism-based.

In data set [16] the target is Prolyl endopeptidase FAP (Homo sapiens) (UniProt Q12884). The data set is described as follows: Inhibition of human FAP expressed in Sf9 insect cells using […] at 1 to 10 uM preincubated for 15 mins followed by substrate addition and measured for 10 mins. The following applies: dose 1-10 µM, time 25.0 min. The method, boiled down: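 Z-Gly-Pro-AMC at 50 μM, pH 8, in 0.05 M Tris-HCl with 0.1% glycerol, 1 mg/mL BSA and 140 mM NaCl. Enzyme preincubated with compound 15 min at 37 °C. AMC release read kinetically at ex 380/em 465 nm for at least 10 min at 37 °C.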
Chain of Prolyl endopeptidase FAP (Homo sapiens) (Q12884 whole entry): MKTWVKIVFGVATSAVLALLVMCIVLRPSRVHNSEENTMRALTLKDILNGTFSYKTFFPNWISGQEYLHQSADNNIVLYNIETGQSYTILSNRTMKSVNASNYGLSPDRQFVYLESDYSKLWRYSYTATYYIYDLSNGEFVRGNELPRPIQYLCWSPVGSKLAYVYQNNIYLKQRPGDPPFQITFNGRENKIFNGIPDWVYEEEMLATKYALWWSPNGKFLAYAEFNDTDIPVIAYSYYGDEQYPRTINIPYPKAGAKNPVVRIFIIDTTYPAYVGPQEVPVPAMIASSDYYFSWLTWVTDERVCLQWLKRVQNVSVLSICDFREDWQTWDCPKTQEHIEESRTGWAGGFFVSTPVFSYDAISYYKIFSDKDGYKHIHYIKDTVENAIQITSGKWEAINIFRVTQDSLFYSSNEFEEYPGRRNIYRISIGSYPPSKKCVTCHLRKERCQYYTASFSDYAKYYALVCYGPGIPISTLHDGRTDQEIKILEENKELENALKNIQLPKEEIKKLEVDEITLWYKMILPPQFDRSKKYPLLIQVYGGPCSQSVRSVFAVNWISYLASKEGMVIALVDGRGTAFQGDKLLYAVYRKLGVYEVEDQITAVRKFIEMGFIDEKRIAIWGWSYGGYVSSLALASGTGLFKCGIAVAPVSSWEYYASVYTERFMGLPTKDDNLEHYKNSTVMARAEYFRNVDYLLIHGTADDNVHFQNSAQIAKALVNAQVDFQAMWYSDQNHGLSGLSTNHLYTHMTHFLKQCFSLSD

Data set [17] has as its target Alpha-synuclein (Homo sapiens) (UniProt P37840). The data set is described as follows: Inhibition of alpha-synuclein (unknown origin) dimerization transfected in PREP knockout HEK293 cells at 10 uM incubated for 4 hrs by luminescence based multimode plate reader method. In kind it is cell-based. The gist of the method: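 Split Gaussia luciferase protein-fragment complementation in HEK-293 PREP-KO cells, run like the N2A protocol. Cells transfected with αSyn-Gluc1 and αSyn-Gluc2; 48 h later treated 4 h at 10 μM. Luminescence read after injecting native coelenterazine.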

Data set [18] deals with HEK293. The data set is described as follows: Activation of PP2A in HEK293 cells by measuring decrease in ratio between Tyr307 phosphorylated inactive PP2Ac to total PP2Ac at 1 uM incubated for 4 hrs by Western blot analysis. The class given is cell-based. The settings on record: Homo sapiens, filed as activator. The method, boiled down: as §2
Data set [19] relates to Mus musculus. Description: Neuroprotective activity against AAV2-CBA-alpha-synuclein virus vector injected C57BL/6JRccHsd mouse model of Parkinson's disease assessed as change in tyrosine hydroxylase positive cell count in substantia nigra pars compacta at 10 mg/kg/day, ip administered for 2 weeks by optical density based analysis. In kind it is functional, organism-based.

Calls of active or inactive are those of the source. No cut-off for these calls is given here.

On to `Cc1nc(CCCc2ccccc2)oc1N1CCC[C@H]1C#N`, for which the Activity entry in [1], in data set [6] and in data set [8] was “Non-Toxic” throughout. Moreover, the Drug excretion result in data set [2] is given as “Not Active”. Besides, the outcome in [3], in data set [4], in [5], in data set [13], in [15] and in data set [19] was inactive. Moreover, the pBBB entry in [7] is “Permeable”. Further, the inhibition result in [9], in data set [16] and in [17] was “inactive” throughout. Besides, the result in data set [10], in data set [12], in data set [14] and in [18] was Active. Further, the concentration for a half-maximal effect (EC50) – broadly, the midpoint of the concentration-response curve – in [11] stood at 275 nM.
